According to paper PMC12444810 (Chemmedchem, 2025):
Non-standard residues stand in square brackets, D forms with d. Residues, ends and D or L forms follow the SMILES beside them. *: point of attachment. Phe(4-F) = N[C@@H](Cc1ccc(F)cc1)C(=O)O; Cbz = O=C(OCc1ccccc1)*

Assays:
[1] = PAMPA passive membrane permeability; assay type: in vitro ADME; settings: for passive membrane permeability, in words: 10 µM, 13 h incubation, triplicate
[2] = test system: Vero/SLAM cells; experiment: CCK-8 cytotoxicity assay; assay type: cell-based; settings: CCK-8 assay, 100 µM, 24 h; result in words
[3] = test system: fusion protein of canine distemper virus; settings: cited from earlier work
[4] = test system: MeV‐F; settings: cited from earlier work; for IC50: reported value
[5] = target: T1, MeV‐F (Measles virus, UniProt Q786F3); experiment: Cell-to-cell fusion assay; assay type: cell-based; settings: 0.5 µM peptide, triplicate (Figure S2)
T1 sequence (Q786F3 113-550 limits assumed): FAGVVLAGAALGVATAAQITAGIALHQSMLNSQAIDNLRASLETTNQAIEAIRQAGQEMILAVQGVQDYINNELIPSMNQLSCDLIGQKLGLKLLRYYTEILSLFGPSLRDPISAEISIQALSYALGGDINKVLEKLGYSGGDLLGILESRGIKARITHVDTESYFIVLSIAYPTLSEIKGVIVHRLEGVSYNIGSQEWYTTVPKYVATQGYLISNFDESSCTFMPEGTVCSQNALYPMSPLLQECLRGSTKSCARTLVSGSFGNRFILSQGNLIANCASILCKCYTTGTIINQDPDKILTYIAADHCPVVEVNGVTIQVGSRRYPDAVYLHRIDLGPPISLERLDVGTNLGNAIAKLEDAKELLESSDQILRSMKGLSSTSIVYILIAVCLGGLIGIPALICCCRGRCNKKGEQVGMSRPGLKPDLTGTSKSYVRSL
T1 sequence (Q786F3 24-112 limits assumed): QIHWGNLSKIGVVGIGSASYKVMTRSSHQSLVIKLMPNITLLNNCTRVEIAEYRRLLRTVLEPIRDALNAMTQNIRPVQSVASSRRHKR
Outline: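 Vero cells stably expressing human SLAM were transfected with plasmids encoding MeV‑F, MeV‑H and EGFP, then incubated with test compound for 24 h. Syncytium formation was judged by EGFP fluorescence imaging. Controls were cells without peptide and cells transfected with EGFP plasmid alone. Run in triplicate.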

[6] = test system: EGFP‐recombinant MeV (MeV‐EGFP); experiment: Viral entry inhibition assay; assay type: cell-based, measles virus; settings: ratio of IC50 values in the viral entry inhibition assay
Outline: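 Vero/hSLAM cells were infected with EGFP‑recombinant MeV in the presence of test compound for 1 h. Virus medium was removed and cells were kept 48 h in medium containing 100 µM of the parent fusion‑inhibitor peptide. Fluorescent infected cells were counted to give IC50, in triplicate. The ratio is taken against the parent peptide's IC50, measured under the same conditions.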

| Compound | passive membrane permeability, in words [1] | cytotoxicity to Vero/SLAM cells [2] | inhibition of canine distemper virus fusion protein [3] | IC50 [4] | Papp at 13 h, 10 µM [1] | inhibition of syncytia formation, comparison of the two compounds [5] | enhancement in inhibitory activity compared to FIP [6] | inhibitory activity compared to the original FIP ([4]; authors' previous study) |
| --- | --- | --- | --- | --- | --- | --- | --- | --- |
| O=C(O)CNC(=O)[C@H](Cc1ccccc1)NC(=O)[C@@H](Cc1ccccc1)NC(=O)OCc1ccccc1 [FIP] (Cbz-[dF]-Phe-Gly-OH) | negligible level of permeability | did not exhibit cytotoxicity | does not inhibit | 1300 nM |  |  |  |  |
| NC(=O)CNC(=O)[C@H](Cc1ccc(F)cc1)NC(=O)[C@@H](Cc1ccccc1)NC(=O)OCc1ccccc1 [FIP‐F2pF‐NH2] (Cbz-[dF]-[Phe(4-F)]-Gly-NH2) |  | did not exhibit cytotoxicity |  |  | 1.4 ± 0.1 ×10⁻⁶ cm/s | stronger inhibitor than FIP‐ZoF‐NH2 | 23 fold |  |
| N=C(N)NCCC[C@@H](NC(=O)[C@H](Cc1ccccc1)NC(=O)[C@@H](Cc1ccccc1)NC(=O)OCc1ccccc1)C(N)=O [FIP‐G3r‐NH2] (Cbz-[dF]-Phe-[dR]-NH2) | did not passively permeate the lipid membrane | did not exhibit cytotoxicity |  | 210 nM |  |  |  |  |
| NC(=O)CNC(=O)[C@H](Cc1ccccc1)NC(=O)[C@@H](Cc1ccccc1)NC(=O)OCc1ccccc1 [FIP‐NH2] (Cbz-[dF]-Phe-Gly-NH2) |  |  |  |  | 1.2 ± 0.2 ×10⁻⁶ cm/s |  |  | slight improvement in inhibitory activity |
